Data on 4 compounds can be found in ChEMBL document CHEMBL1125618, “Studies on (H(+)-K+)-ATPase inhibitors of gastric acid secretion. Prodrugs of 2-[(2-pyridinylmethyl)sulfinyl]benzimidazole proton-pump inhibitors” (J Med Chem, 1991).

Active and inactive are the calls of the source. The rule behind the calls is not given here.

In experiment [1] the target is T1, Potassium-transporting ATPase (Sus scrofa, UniProt P18434+P19156). The experiment in a line: Activity was evaluated by measuring the inhibition of isolated hog H+/K+ ATPase; No effect. The experiment is classed as protein-complex assay. A digest of the protocol: (§1)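 Hog fundic mucosa microsomes. Vesicles (30 μg) preincubated with compound at 37 °C in 40 mM Tris-acetate pH 7.4, 7 mM NH4Cl, with or without KCl. Reaction started with 2 mM ATP (final), run 10 min at 37 °C, stopped with cold TCA plus charcoal. Released inorganic phosphate measured colorimetrically. IC50 from dose-response, mean of triplicates.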

For experiment [2], the target named is T2, Potassium-transporting ATPase (Rattus norvegicus) (UniProt P09626+P18598). The experiment in a line: Inhibition of isolated rat H+/K+ ATPase at 10 mg/kg; Inactive. The format is functional, organism-based. On the set-up: dose 10 mg/kg. A digest of the protocol: (§2)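 Male Sprague-Dawley rats (~230 g), fasted 16 h without food or water in restraining cages. Compound in 1 mL isotonic saline with 25% ethanol, given sc or by gavage. Killed 3 h later. Fundic mucosa pooled from four rats per treatment, homogenized, microsomes isolated at 170000g. K+-stimulated ATPase assayed as for hog enzyme. ED50 from at least five doses, each in triplicate.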

A further experiment is filed under the species Oryctolagus cuniculus. Nature of the experiment: Antisecretory effect in isolated rabbit gastric glands as measured by aminopyrine uptake. The experiment is classed as functional, Stomach. In a few lines: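 Gastric glands from male New Zealand rabbits (1.5-2.0 kg), isolated by collagenase digestion at 37 °C, pH 7.4. Incubated with compound 45 min at 37 °C with vigorous shaking. Pellet and supernatant radioactivity counted by liquid scintillation. ID50 from at least six doses, duplicate at each dose.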

Experiment [3] has as its target T2, Potassium-transporting ATPase (Rattus norvegicus). Nature of the experiment: Activity was evaluated by measuring the inhibition of isolated rat H+/K+ ATPase, sc. The format is protein-complex assay. In a few lines: as §2
For experiment [4], the target named is Potassium-transporting ATPase (Sus scrofa, UniProt P19156). Nature of the experiment: Activity was evaluated by measuring the inhibition of isolated hog H+/K+ ATPase. The experiment is classed as protein-complex assay. A digest of the protocol:
as §1

Experiment [5] has as its target T2, Potassium-transporting ATPase (Rattus norvegicus). Nature of the experiment: Inhibitory activity was evaluated by measuring the inhibition of isolated rat H+/K+ ATPase at a concentration of 10 mg/kg. The experiment is classed as organism-based. On the set-up: dose 10 mg/kg. In a few lines: as §2
Experiment [6] addresses T1, Potassium-transporting ATPase. Nature of the experiment: Activity was evaluated by measuring the inhibition of isolated hog H+/K+ ATPase; No effect at 5E-4. The experiment is classed as protein-complex assay. A digest of the protocol:
as §1

Experiment [7] relates to Potassium-transporting ATPase (Rattus norvegicus). Nature of the experiment: Activity was evaluated by measuring the inhibition of isolated rat H+/K+ ATPase at 10 mg/kg; Inactive.

T1 sequence (P18434 whole entry): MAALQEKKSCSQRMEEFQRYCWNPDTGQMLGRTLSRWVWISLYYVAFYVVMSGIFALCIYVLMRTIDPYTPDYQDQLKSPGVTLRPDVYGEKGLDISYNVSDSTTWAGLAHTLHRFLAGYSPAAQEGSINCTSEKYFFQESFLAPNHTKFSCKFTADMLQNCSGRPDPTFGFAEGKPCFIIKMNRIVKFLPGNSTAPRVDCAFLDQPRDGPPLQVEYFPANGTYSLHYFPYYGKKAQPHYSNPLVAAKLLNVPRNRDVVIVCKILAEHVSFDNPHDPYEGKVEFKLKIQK
T1 sequence (P19156 whole entry): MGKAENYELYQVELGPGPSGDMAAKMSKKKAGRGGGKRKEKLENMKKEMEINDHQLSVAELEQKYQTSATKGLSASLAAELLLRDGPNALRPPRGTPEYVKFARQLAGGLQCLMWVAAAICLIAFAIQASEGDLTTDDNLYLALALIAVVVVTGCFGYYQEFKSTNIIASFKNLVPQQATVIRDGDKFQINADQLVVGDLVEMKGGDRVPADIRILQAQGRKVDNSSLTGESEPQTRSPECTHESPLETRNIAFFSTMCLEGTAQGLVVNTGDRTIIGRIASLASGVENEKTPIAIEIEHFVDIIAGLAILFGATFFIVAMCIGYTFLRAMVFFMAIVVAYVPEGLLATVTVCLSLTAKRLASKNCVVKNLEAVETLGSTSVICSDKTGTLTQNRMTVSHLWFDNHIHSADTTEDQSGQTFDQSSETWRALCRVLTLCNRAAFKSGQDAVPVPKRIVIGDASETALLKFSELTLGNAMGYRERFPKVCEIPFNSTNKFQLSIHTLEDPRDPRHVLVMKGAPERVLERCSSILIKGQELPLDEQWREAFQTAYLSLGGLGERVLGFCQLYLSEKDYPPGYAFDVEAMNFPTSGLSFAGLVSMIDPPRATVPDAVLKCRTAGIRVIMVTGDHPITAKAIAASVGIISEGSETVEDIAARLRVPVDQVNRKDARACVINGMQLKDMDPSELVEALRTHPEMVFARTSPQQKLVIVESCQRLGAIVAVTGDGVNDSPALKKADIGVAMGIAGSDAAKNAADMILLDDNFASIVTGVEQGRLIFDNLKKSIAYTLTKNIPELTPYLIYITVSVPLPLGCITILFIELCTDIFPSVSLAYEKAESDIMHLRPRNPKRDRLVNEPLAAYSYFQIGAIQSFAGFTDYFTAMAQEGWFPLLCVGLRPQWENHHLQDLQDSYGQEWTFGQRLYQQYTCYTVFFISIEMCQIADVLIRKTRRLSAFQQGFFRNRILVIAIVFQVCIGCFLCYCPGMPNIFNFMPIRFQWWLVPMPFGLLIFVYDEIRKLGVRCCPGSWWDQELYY
Chain of Potassium-transporting ATPase (Sus scrofa, UniProt P19156) (P18434 whole entry): as the sequence (P18434 whole entry) above
Chain of Potassium-transporting ATPase (Sus scrofa, UniProt P19156) (P19156 whole entry): as the sequence (P19156 whole entry) above

In general, IC50 refers to the concentration needed to halve the response being measured. Lower therefore signals inhibition by little substance. The ED50 is the dose at which the effect has come halfway, by size or by number of responders. Take `CCSc1ccnc(C[S+]([O-])c2nc3ccccc3n2CSC)c1C` (stereo not given): the IC50 result in experiment [1] is listed as “Not Active”. The ED50 result in experiment [2] was “inactive”. In the experiment filed under Oryctolagus cuniculus, this compound yielded an ID50 of 90 µM.
Turning to `CCOC(C)n1c([S+]([O-])Cc2ccccn2)nc2ccccc21` (stereo not given), the ED50 in experiment [3] came to 5 mg/kg. The compound also returned an IC50 in experiment [4] of 1000 µM. Besides, in the experiment listed under Oryctolagus cuniculus (Stomach), the ID50 entry is “inactive”.
What is called inhibition is how much of the control response was suppressed. A high value points to a strong effect. `CCSc1ccnc(C[S+]([O-])c2nc3ccccc3n2COC(=O)c2ccccc2)c1C` (stereo not given) showed an inhibition in experiment [5] of 30%. In addition, the ID50 in the experiment listed under Oryctolagus cuniculus turned out to be 1.5 µM. Besides, in experiment [6], the IC50 result is recorded as “Not Active”.
As to `CC(=O)OCn1c(SCc2nccc3c2CCC[S+]3[O-])nc2ccccc21` (stereo not given), the ED50 result in experiment [7] was “inactive”.
